The values that follow come from publication PMC4050191 (FEBS Open Bio, 2014).

Positions count from the first letter of the chain named. Read-outs that look alike come from different tables or passages of the source.

The subject of experiment [1] is HsCen1 (full-length human centrin 1). Nature of the experiment: ITC, peptide binding to full-length HsCen1. Conditions: centrin 1. The procedure, abridged:
(§1)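 Recombinant human centrin (full-length or C-terminal domain; Asp variants made by double-PCR mutagenesis) was expressed in E. coli BL21(DE3), heat-treated at 63 °C, then purified by ion-exchange, phenyl and gel-filtration chromatography. ITC at 30 °C: 10 μM centrin titrated with 100 μM N-acetylated, C-amidated peptide in 50 mM MOPS, 100 mM NaCl, pH 7.5, plus 1 mM CaCl₂ or 2 mM EDTA. Dilution heats subtracted; data fitted for n, Ka and ΔH.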

Experiment [2] deals with HsC1P (human centrin 1 phosphorylated by CK2 at T138). Nature of the experiment: ITC, peptide binding to CK2-phosphorylated HsCen1. Conditions: EDTA / absence of Ca2+; phosphorylated versus unphosphorylated centrin 1.
The next experiment deals with C-HsCen1-T138E. Nature of the experiment: ITC, peptide binding to C-HsCen1-T138E. Also noted: species or system human. Conditions: C-HsCen1-T138E versus C-HsCen1; +Ca2+ (Fig. S3). The procedure, abridged:
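Binding measured by ITC at 30 °C. Cell contained E. coli-expressed, heat-treated, chromatographically purified centrin at 10 μM. N-acetylated, C-amidated target peptide at 100 μM was injected in 8–10 μL steps. Buffer was 50 mM MOPS, 100 mM NaCl, pH 7.5 with 1 mM CaCl₂. The first 2 μL injection was discarded. Baseline-corrected integrated heats were fitted for n, Ka and ΔH. Peptide-into-buffer injections gave dilution heat.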

Experiment [3] concerns HsCen1-T138D (phosphomimetic human centrin 1). Nature of the experiment: ITC, peptide binding to HsCen1-T138D. Conditions: EDTA; HsCen1-T138D versus HsCen1.
Another experiment relates to C-HsCen1-T138D. Nature of the experiment: ITC, peptide binding to C-HsCen1-T138D. Also noted: species or system human. Conditions: EDTA; C-HsCen1-T138D versus C-HsCen1. Summed up:
as §1

Another experiment has as its system C-HsCen2-T138D. Nature of the experiment: ITC, peptide binding to C-HsCen2 T138D. Also noted: species or system human. Conditions: versus C-HsCen2 wild type. The procedure, abridged:
as §1

The next experiment has as its system C-HsCen2-S158D. Nature of the experiment: ITC, peptide binding to C-HsCen2 S158D. Conditions: absence of Ca2+; versus C-HsCen2 wild type. Also noted: species or system human. The procedure, abridged:
as §1

A further experiment has as its system C-HsCen2 T138D-S158D. Nature of the experiment: ITC, peptide binding to C-HsCen2 T138D-S158D. Conditions: versus C-HsCen2 wild type. Also noted: species or system human. Summed up:
as §1

The target in experiment [4] is C-terminal domain of human centrin 1 T138D (human). Nature of the experiment: ITC.
Experiment [5] deals with C-terminal domain of human centrin 1 T138E (human). Nature of the experiment: ITC.
In experiment [6] the target is C-terminal domain of human centrin 1 T138D (human). Nature of the experiment: ITC. This is another data set of the same source.
Experiment [7] deals with C-terminal domain of human centrin 1 T138E (human). Nature of the experiment: ITC. The source holds these as a separate data set.
Experiment [8] concerns the target T1, C-terminal domain of human centrin 1 (M93-Y172) (human, UniProt Q12798 93-172). Nature of the experiment: ITC.
Experiment [9] deals with T2, human centrin 1, full-length (human, UniProt Q12798 1-172).
T2 sequence: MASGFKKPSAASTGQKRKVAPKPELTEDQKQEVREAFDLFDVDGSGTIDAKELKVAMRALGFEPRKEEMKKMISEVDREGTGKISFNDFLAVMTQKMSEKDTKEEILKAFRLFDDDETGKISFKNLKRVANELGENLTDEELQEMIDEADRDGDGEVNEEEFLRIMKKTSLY
Nature of the experiment: ITC.

The target of experiment [10] is T3, human centrin 1 T138D, full-length (human, UniProt Q12798 1-172, T138D).
T3 sequence: T2 sequence with T138D
Nature of the experiment: ITC.

In experiment [11] the target is T4, C-terminal domain of human centrin 2 T138D-S158D (human, UniProt P41208 93-172, T138D | S158D). Nature of the experiment: ITC.
Experiment [12] deals with T5, C-terminal domain of human centrin 2 (M93-Y172) (human, UniProt P41208 93-172). Nature of the experiment: ITC.
Experiment [13] has as its target T6, C-terminal domain of human centrin 2 T138D (human, UniProt P41208 93-172, T138D). Nature of the experiment: ITC.
Experiment [14] addresses T7, C-terminal domain of human centrin 2 S158D (human, UniProt P41208 93-172, S158D). Nature of the experiment: ITC.
The target in experiment [15] is T1, C-terminal domain of human centrin 1 …. Nature of the experiment: ITC. This is another data set of the same source.
Experiment [16] has as its target T2, human centrin 1, full-length. Nature of the experiment: ITC. This is another data set of the same source.
For experiment [17], the target named is T3, human centrin 1 T138D, full-length. Nature of the experiment: ITC. The source holds these as a separate data set.
Experiment [18] deals with T4, C-terminal domain of human centrin 2 …. Nature of the experiment: ITC. This is another data set of the same source.
Experiment [19] concerns the target T5, C-terminal domain of human centrin 2 …. Nature of the experiment: ITC. The source holds these as a separate data set.
Experiment [20] deals with T6, C-terminal domain of human centrin 2 …. Nature of the experiment: ITC. This is another data set of the same source.
Experiment [21] concerns the target T7, C-terminal domain of human centrin 2 …. Nature of the experiment: ITC. The source holds these as a separate data set.

T6 sequence (P41208 93-172 T138D): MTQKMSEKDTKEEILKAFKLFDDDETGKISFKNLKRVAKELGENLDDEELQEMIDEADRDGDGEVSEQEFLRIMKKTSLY
T4 sequence (P41208 93-172 T138D/S158D): as the sequence (P41208 93-172 T138D) above, with S66D counted along it
T7 sequence (P41208 93-172 S158D): as the sequence (P41208 93-172 T138D) above, with D46T, S66D counted along it
T5 sequence (P41208 93-172): as the sequence (P41208 93-172 T138D) above, with D46T counted along it

With 677-SQHNRQLLRGALRRWK-692 [R18-Sfi1], the “equilibrium association constant Ka” value in experiment [1] (presence of Ca2+, ITC, one-site binding model) is 2.5 10^8 M^−1. In experiment [2], the “factor of reduction of binding by phosphorylation at T138” value stood at 10.
On to 325-MAVATGSWDSFLKIWN-340 [Trd], for which the “factor of decrease of affinity by the T138E mutation” value with C-HsCen1-T138E turned out to be 7.
Take 846-NWKLLAKGLLIRERLKR-863 [P17-XPC]: in experiment [1] (+Ca2+ versus EDTA), the “factor of increase of binding by the presence of Ca2+” value turned out to be 5. In addition, the “factor of reduction of binding by phosphorylation at T138” value in [2] came to 10. For the same molecule, the “factor of reduction of binding by the T138D phosphomimetic mutation” value in experiment [3] amounted to 4. In addition, the “factor of decrease of affinity by the T138D mutation” value in the experiment with C-HsCen1-T138D is given as 2. In addition, the “factor of reduction of affinity by the T138D mutation” value in the experiment with C-HsCen2-T138D (absence of Ca2+) came out at 3; in the experiment on C-HsCen2-T138D (presence of Ca2+) it was 2. Moreover, the “factor of reduction of affinity by the S158D mutation” value with C-HsCen2-S158D worked out at 3.7. Moreover, the results for the “factor of reduction of affinity by the T138D-S158D double mutation” value in the experiment on C-HsCen2 T138D-S158D (absence of Ca2+) and in the experiment on C-HsCen2 T138D-S158D (presence of Ca2+) were 9 and 2, respectively.
In the case of “P17-XPC, 17-residue peptide of human XPC”, the Ka worked out at 4.55e+06 M⁻¹ in experiment [4], 430000 M⁻¹ in experiment [5], 3.34e+07 M⁻¹ in [6] and 9.03e+06 M⁻¹ in experiment [7]. Besides, the dH is -30.2 kcal/mol in experiment [4], -32.6 kcal/mol in experiment [5] and -23.6 kcal/mol in experiment [6].

B1: P17-XPC, 17-residue peptide of human XPC (peptide)
peptide: Ac-NWKLLAKGLLIRERLKR-NH2
For B1, the Ka in [8] was found to be 8.25e+06 M⁻¹; in experiment [9] it was 1.22e+07 M⁻¹; in experiment [10], 2.9e+06 M⁻¹; in experiment [11] it was 800000 M⁻¹; in [12], 7.35e+06 M⁻¹; in experiment [13], 2.5e+06 M⁻¹. Moreover, the Ka was 3.96e+07 M⁻¹ in experiment [15]; 5.25e+07 M⁻¹ in [16]; 1.02e+08 M⁻¹ in experiment [17]; 5.27e+07 M⁻¹ in experiment [19]; 2.71e+07 M⁻¹ in [20]; 4.31e+07 M⁻¹ in experiment [21]. The dH was -28.1 kcal/mol in experiment [8]; -28.4 kcal/mol in experiment [9]; -30.2 kcal/mol in experiment [10]; -26.8 kcal/mol in experiment [11]; -29.3 kcal/mol in experiment [12]; -32.7 kcal/mol in experiment [13]. Besides, the dH was -23.8 kcal/mol in [14]; -23.3 kcal/mol in experiment [15]; -28.4 kcal/mol in experiment [16]; -28.5 kcal/mol in experiment [17]; -23.9 kcal/mol in [18]; -23.4 kcal/mol in experiment [19]. The dH in experiment [20] was -24 kcal/mol; in [21], -23 kcal/mol. For the same molecule, the “stoichiometry N” value in experiment [9] amounted to 0.98; in [10] it was 0.92; in experiment [12], 0.95; in experiment [13], 0.94; in [15], 0.93; in [16] it was 1.04. The “stoichiometry N” value in [17] came out at 0.95; in [18], 1.18; in [19] it was 0.81; in experiment [20] it was 0.82; in experiment [21] it was 0.89.
